Most compounds without a hit are left out; they make up all but 2.6% or so of the library.
XiGFP reactiv = activators of inactive X chromosome reactivation, primary screen, imaging, XiGFP fibroblasts, GFP high-content imaging, set 2 | XiGFP mouse fibroblasts, % GFP-positive cells imaging, 3 d; cells co-treated with 5-aza-dC sensitizer; scaled so ellipticine positive control = 100% | activation, % at 7.58 µM | 0.055% of 360,000 active | AID 743238, 2013;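 active = mean normalized replicate activation at least 10% and every replicate at or above 10%; inconclusive = only one of the two criteria met; inactive = mean below 10% and not all replicates reach 10%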
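Schedule: 3 d treatment, 15 min room-temperature fixation; system: 68-5-11 XiGFP fibroblast line; buffer or medium: DMEM plus 5-aza-dC sensitizer; control set: ellipticine 6 µM positive control; compound: one concentration, pinned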
SR-BI DiI-HDL act = activators of SR-BI mediated DiI-HDL uptake, primary screen, ldlA[mSR-BI] CHO cells, DiI fluorescence; 3 h; 100 = double the neutral-control signal; 0.096% of 320,000 active; activation, % at 12.5 µM; AID 504775, 2011;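 active = mean replicate activation of at least 60% and every replicate at or above 60%; inconclusive = mean or all-replicate condition met, but not both; inactive = mean below 60% and not all replicates reaching 60%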
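system = CHO ldlA[mSR-BI] cells, LDL receptor-null, SR-BI overexpressing | medium = Ham's F12 with 0.5% BSA, HEPES 25 mM, pH 7.4 | probe or stimulus = DiI-HDL 10 µg/mL | compound dosing = single-point compound dose | incubation = compound exposure 3 h, 37 °C | technique = DiI fluorescence, bottom read | read-out = cell-associated DiI fluorescence as measure of HDL uptake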
SR-BI DiI inh = inhibitors of SR-BI mediated HDL lipid uptake, primary screen, ldlA[mSR-BI] cells, fluorescence, single point; ldlA[mSR-BI] CHO cells, DiI-HDL uptake fluorescence, 3 h; inhibition, % at 12.5 µM; 0.96% of 320,000 active;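 active = mean replicate inhibition of at least 70% and a set share of replicates each scoring 70 or more; inconclusive = meets just one of the two criteria; inactive = fails both criteria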
Target sequence (Q61009 whole entry, looked up): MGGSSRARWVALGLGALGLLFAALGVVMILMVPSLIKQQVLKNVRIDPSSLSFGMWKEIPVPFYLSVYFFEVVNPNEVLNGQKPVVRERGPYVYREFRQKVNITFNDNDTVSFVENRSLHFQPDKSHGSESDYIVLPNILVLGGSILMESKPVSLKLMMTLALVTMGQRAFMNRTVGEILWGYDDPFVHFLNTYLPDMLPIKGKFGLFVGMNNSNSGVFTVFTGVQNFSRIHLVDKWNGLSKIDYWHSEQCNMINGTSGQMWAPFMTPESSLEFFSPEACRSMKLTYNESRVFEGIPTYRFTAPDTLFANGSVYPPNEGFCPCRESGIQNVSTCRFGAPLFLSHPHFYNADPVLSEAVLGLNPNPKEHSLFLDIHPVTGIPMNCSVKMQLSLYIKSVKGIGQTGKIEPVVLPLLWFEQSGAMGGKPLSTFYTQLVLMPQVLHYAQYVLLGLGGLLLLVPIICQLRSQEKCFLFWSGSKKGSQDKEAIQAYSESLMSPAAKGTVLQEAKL
rRNA inh HTS = reduced GFP signal of wild-type E. coli, primary screen, bacterial rRNA inhibitor project, GFP/RFP fluorescence, OD600, single point; E. coli WT GFP vs humanized-ribosome RFP mutants, 24 h; hits give low values; DMSO median 0, no signal -100; GFP signal change (wild-type ribosome), % (test concentration not listed); 1.6% of 350,000 active;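 active = significant combined selectivity score with lowered wild-type GFP, culture density cut under 30%, mutant RFP and density less affected; inactive = any of these conditions unmet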
dFosB act = activators of delta FosB homodimer, primary screen, biochemical, fluorescence polarization, TAMRA-CDK5 oligo, single point; 0.99% of 340,000 active; purified delta FosB; percent of positive-control signal above neutral wells; activation, % at 25 µM; Protein FosB (Mus musculus), P13346;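 active = mean activation above about 17%, with every replicate also reaching it, limit read from the data, passing the limit was not always enough; inconclusive = only one of the two conditions met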
PvdQ acylase = P. aeruginosa PvdQ acylase inhibitors, primary screen, biochemical, fluorescence, plate reader and imaging, single point; inhibition, % at 10 µM; AID 488965, 2010; purified PvdQ acylase; PvdQ acylase [Pseudomonas aeruginosa LESB58]; 0.063% of 340,000 active; in the data active = inhibition above about 30%, passing the limit was not always enough; inconclusive = no clear call, values can overlap the other calls
AID977621 = growth inhibition of wild-type GFP E. coli, dose response, H69 mutant RFP, cherry-pick | shares compounds with rRNA inh HTS | E. coli wild-type GFP strain growth, fluorescence, 24 h | activity change, negative = inhibition at 50 µM | 1,900 tested, under 10 active;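 active = Wild-type ribosome reporter drop at least double the humanized mutant ribosome reporter drop, growth loss under a set limit; inconclusive = no clear call, values can overlap the other calls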;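 also: wild-type GFP and H69 mutant RFP strains grown together 50/50 in each well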
AID977628 = E. coli growth inhibition, wild-type GFP versus h24 humanized RFP strain, dose response, h24 mutant RFP vs wild-type GFP, cherry-pick; shares compounds with rRNA inh HTS; E. coli WT GFP strain growth, fluorescence, 24 h; activity change, negative = inhibition at 50 µM; 1,900 tested, under 10 active;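 active = compound lowering the normal-ribosome reporter at least twice as much as the humanized-ribosome reporter, growth loss under a set limit; inconclusive = no clear call, values can overlap the other calls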;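 also: wild-type GFP and h24 humanized RFP strains co-cultured 1 to 1 per well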
Numbers stand for hits; n = inactive; u = inconclusive; x = no result shown.

SMILES	XiGFP reactiv	SR-BI DiI-HDL act	SR-BI DiI inh	rRNA inh HTS	dFosB act	PvdQ acylase	AID977621	AID977628
O=C(CN1CCCCC1)Nc1ccc(N2CCCCCC2)cc1	n	n	n	n	n	n	x	x
O=C(/C=C/c1cccc(F)c1)Nc1cc(S(=O)(=O)N2CCOCC2)ccc1N1CCCC1	n	n	n	n	n	n	x	x
Cc1cc(C)nc(NS(=O)(=O)c2ccc(NC(=O)c3cc(=O)c4ccccc4o3)cc2)n1	n	n	n	n	n	n	x	x
NNC(=O)c1ccc(CN2C(=O)c3cccc4cccc2c34)cc1	n	n	n	n	n	n	x	x
COc1ccccc1N1CCN(C(=O)c2ccc3ncsc3c2)CC1	n	x	x	n	n	n	x	x
CCOC(=O)Cc1csc(NC(=O)CSc2nnc(-c3ccc(C)cc3)o2)n1	x	n	n	x	n	n	x	x
COC(=O)c1ccc(NCc2c(O)ccc(O)c2Br)cc1Cl	n	n	n	n	n	n	x	x
COc1ccc(NC(=O)CN(C)C(=O)c2cc(-c3ccc(OC)cc3)nc3ccccc23)cc1	n	n	n	n	n	n	x	x
Cc1ccc(C(=O)NCC(=O)OCC(=O)N(CC(C)C)c2c(N)n(Cc3ccccc3)c(=O)[nH]c2=O)cc1C	n	n	n	n	n	n	x	x
CNC(=O)c1ccccc1S(=O)c1ccccc1COC(C)=O (stereo not given)	n	n	n	n	n	n	x	x
CN(C(=O)c1ccncc1)C1CCS(=O)(=O)C1 (stereo not given)	x	x	x	n	n	n	x	x
O=C1NC(CCc2ccccc2)C(=O)N1Cc1cccc2ccccc12 (stereo not given)	n	n	n	-21	n	n	n	x
COCCCn1c(C)cc(C(=O)COC(=O)CCc2nc3ccccc3c(=O)[nH]2)c1C	u	x	x	-27	x	x	n	x
CCOC(=O)C1CCCN(Cc2c(Cl)cccc2Cl)C1 (stereo not given)	x	n	n	-23.3	n	n	n	n
CC1(C(=O)NS(=O)(=O)c2cccc(Cl)c2)CCN1C(=O)C1(c2ccc(Cl)cc2)CCC1 (stereo not given)	n	x	x	-16	x	x	n	x
COc1ccc(CNC(=O)c2nc(S(=O)(=O)Cc3ccccc3)ncc2Cl)cc1	n	n	n	-16	n	n	n	n
O=C(CN1CCCCC1)Nc1ccccc1-c1ccccc1	x	n	n	-14.9	n	n	n	x
COCc1cc(N2CCNC[C@H]2C)ccc1N1CCN(Cc2ccccc2)[C@@H](C)C1	n	x	x	n	x	x	x	x
CCOC(=O)C1=C(c2ccccc2)NC(SCC(=O)NC2CCCCC2)=C(C#N)C1c1ccco1 (stereo not given)	x	n	n	n	n	n	x	x
CCOC(=O)c1csc(NC(=O)CC2CCCC2)n1	n	n	n	-20.1	n	n	n	x
Cc1ccc(S(=O)(=O)N2CCN(C)CC2)cc1C	n	n	n	n	n	n	x	x
CC1(C)CC2CC(C)(CN2c2ncnc3ccccc23)C1 (stereo not given)	x	n	n	-27.1	n	n	n	u
Cc1ccc2cccc(OCc3ccccc3)c2n1	n	x	x	-26.3	x	x	n	n
CCCNc1c(NS(=O)(=O)c2ccc(C)c(C)c2)c(=O)oc2ccccc12	n	n	n	n	n	n	x	x
CCOc1ccccc1/C=C/c1cc(C(=O)O)c2ccccc2n1	x	x	x	-23	n	n	n	x
SMILES	XiGFP reactiv	SR-BI DiI-HDL act	SR-BI DiI inh	rRNA inh HTS	dFosB act	PvdQ acylase	AID977621	AID977628
Oc1ccc(Cl)cc1C1=NNC(c2cc(Br)cc3c2OCOC3)C1 (stereo not given)	n	n	n	n	n	n	x	x
O=C(c1ccc2c3c(cccc13)CC2)N1CCN(c2ncccn2)CC1	x	n	n	-28	n	n	n	n
Cc1[nH]nc2c1C(c1ccsc1C)C(C#N)=C(N)O2 (stereo not given)	x	n	n	x	n	n	x	x
Cc1ccc2c(c1)OC(=O)CC2c1ccccc1 (stereo not given)	x	n	n	x	n	n	x	x
CC(=O)N1CCc2cc(S(=O)(=O)NC(C(=O)N3CCN(c4ccccc4F)CC3)C(C)C)ccc21 (stereo not given)	n	x	x	n	n	n	x	x
Cc1cc(C)nc(SCc2cn3c(C)cccc3n2)n1	n	x	x	-18.6	x	x	x	u
CC1(C(=O)NS(=O)(=O)c2cccs2)CCN1C(=O)C1(c2ccc(Cl)cc2)CCC1 (stereo not given)	n	x	x	-33	x	x	n	x
Cc1ccccc1-c1ccc([C@@H]2[C@@H](CO)N3CCCCN(C(=O)Nc4ccc(F)cc4)C[C@@H]23)cc1	n	x	x	-38	x	x	x	u
CC(C)Oc1nc(-c2ccccc2Cl)nc2ccccc12	n	n	n	-18.2	n	n	x	n
Cc1ccc(Nc2cc(C(=O)NCCCN3CCOCC3)c3ccccc3n2)cc1C	n	n	n	-22	n	n	x	u
CCOc1ccc(N(CC(=O)NCc2ccc(C)cc2)S(=O)(=O)c2c(C)[nH]c(=O)[nH]c2=O)cc1	x	n	n	x	n	n	x	x
O=C(c1cnc(Cc2c[nH]c3ccccc23)c(I)c1)N1CCCCC1	n	x	x	-24	x	x	n	x
O=S1(=O)CCO[C@H]2Cc3ccccc3[C@H]2N1Cc1cccc(C(F)(F)F)c1	n	n	n	n	n	n	x	x
O=C(NCc1ccccc1)c1nc(S(=O)(=O)Cc2ccccc2)ncc1Cl	n	n	n	-24	n	n	n	n
CC(C)C[C@H]1CNC(=S)N1C[C@H]1CCCN1C[C@H](Cc1ccccc1)N1C[C@H](Cc2ccc(O)cc2)N(CC2CCCCCC2)C1=S	n	x	x	x	x	x	x	x
CC(=O)N1c2c(cc(Br)cc2S(=O)(=O)N2CCCCC2)CC1C (stereo not given)	n	n	n	-19	n	n	x	n

Screening results (PubChem)
